In ChEMBL document CHEMBL3865847, “The synthesis and biological evaluation of alkyl and benzyl naphthyridinium analogs of eupolauridine as potential antimicrobial and cytotoxic agents” (Bioorg Med Chem, 2016):

test system: not listed separately; experiment: Cytotoxicity against African green monkey Vero cells assessed as cell growth inhibition at 10 ug/ml after 48 hrs by neutral red dye based assay; format: toxicity; settings: chlorocebus sabaeus
How it was run: (§1)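 Cells kept in RPMI-1640 with 10% bovine serum and 60 µg/mL amikacin, 37 °C, 5% CO2. Seeded at 25,000 cells/well, left 24 h to adhere. Samples diluted in RPMI added, highest final concentration 10 µg/mL. Growth measured by neutral red uptake after 48 h exposure.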

SMILES	Activity
Brc1cccc(C[n+]2ccc3ccnc4c3c2-c2ccccc2-4)c1.[Br-]	Non-Toxic
Cc1ccc(C[n+]2ccc3ccnc4c3c2-c2ccccc2-4)cc1.[Br-]	Non-Toxic
Cc1cc2c3c(nc4ccccc42)-c2ccccc2-c3[n+]1C.[I-]	Non-Toxic

test system: not listed separately; experiment: Cytotoxicity against human SKOV3 cells assessed as cell growth inhibition after 48 hrs by neutral red dye based assay; format: functional; settings: SK-OV-3, 48 h; how it was run: as §1

SMILES	IC50
Brc1cccc(C[n+]2ccc3ccnc4c3c2-c2ccccc2-4)c1.[Br-]	0.095 µg/mL
Cc1ccc(C[n+]2ccc3ccnc4c3c2-c2ccccc2-4)cc1.[Br-]	< 1.1 µg/mL
Cc1cc2c3c(nc4ccccc42)-c2ccccc2-c3[n+]1C.[I-]	4.5 µg/mL

test system: Mycobacterium intracellulare; experiment: Antimicrobial activity against Mycobacterium intracellulare ATCC 23068; format: functional; settings: not given
How it was run: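 Mycobacterium grown 72 h in Middlebrook medium with OADC supplement, diluted 1:30 in broth. Incubated at 37 °C with diluted samples in 96-well plates, highest final 50 µg/mL, DMSO at most 2.5%. Absorbance at 630 nm. MIC = lowest concentration with 80% growth inhibition relative to controls; IC50 from concentration versus % growth plots.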

SMILES	MIC80
Brc1cccc(C[n+]2ccc3ccnc4c3c2-c2ccccc2-4)c1.[Br-]	50 µg/mL
Cc1ccc(C[n+]2ccc3ccnc4c3c2-c2ccccc2-4)cc1.[Br-]	50 µg/mL

test system: Cryptococcus neoformans; experiment: Antimicrobial activity against Cryptococcus neoformans ATCC 52657; format: functional; settings: not given
How it was run: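 Grown in mycophil broth 72 h, hemocytometer-counted, diluted to 200,000 CFU/mL. Exposed to diluted samples in 96-well plates, maximum final 50 µg/mL (DMSO up to 2.5%), incubated 30 °C. A630 readout. MIC is the lowest concentration inhibiting 80% of growth versus controls; IC50 read from concentration versus % growth graphs.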

SMILES	IC50	MIC80
Brc1cccc(C[n+]2ccc3ccnc4c3c2-c2ccccc2-4)c1.[Br-]	0.3 µg/mL	0.78 µg/mL
Cc1ccc(C[n+]2ccc3ccnc4c3c2-c2ccccc2-4)cc1.[Br-]	0.33 µg/mL	0.78 µg/mL
Cc1cc2c3c(nc4ccccc42)-c2ccccc2-c3[n+]1C.[I-]	1.83 µg/mL	3.12 µg/mL

test system: Staphylococcus aureus; experiment: Antimicrobial activity against methicillin-resistant Staphylococcus aureus; format: functional; settings: not given
How it was run: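 MRSA precultured 24 h, diluted 1:50 in broth, added to serially diluted samples in 96-well plates (highest final DMSO 2.5%), incubated at 37 °C. Growth measured as absorbance at 630 nm versus controls. MIC is the lowest concentration giving 80% inhibition; IC50 (50% inhibition) is read from concentration versus % growth plots.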

SMILES	IC50
Cc1ccc(C[n+]2ccc3ccnc4c3c2-c2ccccc2-4)cc1.[Br-]	35 µg/mL
Cc1cc2c3c(nc4ccccc42)-c2ccccc2-c3[n+]1C.[I-]	25 µg/mL

test system: Plasmodium falciparum; experiment: Antimalarial activity against Plasmodium falciparum D6 infected in RBC after 48 hrs by lactate dehydrogenase assay; format: functional; settings: D6, 48 h
How it was run: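 Parasites grown in A+ human erythrocytes in RPMI 1640 with 10% A+ human serum, 25 mM HEPES, 27 mM bicarbonate, 60 µg/mL amikacin, 37 °C under 90% N2/5% O2/5% CO2. Infected cells exposed 48 h in microtiter wells, highest concentration 4.8 µg/mL. Growth read by Malstat reagent (parasite LDH) with nitro blue tetrazolium reduction, absorbance 630 nm.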

SMILES	IC50
Brc1cccc(C[n+]2ccc3ccnc4c3c2-c2ccccc2-4)c1.[Br-]	0.013 µg/mL
Cc1ccc(C[n+]2ccc3ccnc4c3c2-c2ccccc2-4)cc1.[Br-]	0.0095 µg/mL
Cc1cc2c3c(nc4ccccc42)-c2ccccc2-c3[n+]1C.[I-]	0.02 µg/mL

test system: Pseudomonas aeruginosa; experiment: Antimicrobial activity against Pseudomonas aeruginosa ATCC 15442; format: functional; settings: not given
How it was run: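 Pseudomonas grown 24 h in trypticase soy broth, diluted 1:50. Combined with diluted samples in 96-well plates, top final concentration 50 µg/mL (≤2.5% DMSO), 37 °C incubation. Growth read at 630 nm. MIC is the lowest tested concentration inhibiting 80% of growth versus controls; IC50 from concentration versus % growth graphs.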

SMILES	IC50
Brc1cccc(C[n+]2ccc3ccnc4c3c2-c2ccccc2-4)c1.[Br-]	40 µg/mL

test system: Candida albicans; experiment: Antimicrobial activity against Candida albicans B311; format: functional; settings: not given
How it was run: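 Cultured in Sabouraud dextrose broth 24 h, counted by hemocytometer, diluted to 10,000 CFU/mL. Added to serially diluted samples in 96-well plates, top final concentration 50 µg/mL (≤2.5% DMSO), incubated 37 °C. Growth by A630. MIC is the lowest concentration giving 80% inhibition against controls; IC50 from concentration versus % growth plots.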

SMILES	IC50	MIC80
Brc1cccc(C[n+]2ccc3ccnc4c3c2-c2ccccc2-4)c1.[Br-]	2.5 µg/mL	6.25 µg/mL
Cc1ccc(C[n+]2ccc3ccnc4c3c2-c2ccccc2-4)cc1.[Br-]	3.17 µg/mL	6.25 µg/mL
Cc1cc2c3c(nc4ccccc42)-c2ccccc2-c3[n+]1C.[I-]	25 µg/mL	50 µg/mL

test system: not listed separately; experiment: Inhibition of Candida albicans DNA topoisomerase 1 using pHOT1 as substrate after 30 mins by agarose gel electrophoresis; settings: not given
How it was run: (§2)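 Relaxation of supercoiled to relaxed DNA by TopoI measured with a commercial TopoI drug kit following kit protocol. IC50 calculated from dose-response curves of % inhibition versus concentration.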

SMILES	IC50
Brc1cccc(C[n+]2ccc3ccnc4c3c2-c2ccccc2-4)c1.[Br-]	21 µg/mL
Cc1ccc(C[n+]2ccc3ccnc4c3c2-c2ccccc2-4)cc1.[Br-]	11 µg/mL
Cc1cc2c3c(nc4ccccc42)-c2ccccc2-c3[n+]1C.[I-]	0.5 µg/mL

biological target: T1, DNA topoisomerase 1 (Homo sapiens, UniProt P11387); experiment: Inhibition of human DNA topoisomerase 1 using pHOT1 as substrate after 30 mins by agarose gel electrophoresis; settings: not given; how it was run: as §2
T1 sequence (P11387 whole entry): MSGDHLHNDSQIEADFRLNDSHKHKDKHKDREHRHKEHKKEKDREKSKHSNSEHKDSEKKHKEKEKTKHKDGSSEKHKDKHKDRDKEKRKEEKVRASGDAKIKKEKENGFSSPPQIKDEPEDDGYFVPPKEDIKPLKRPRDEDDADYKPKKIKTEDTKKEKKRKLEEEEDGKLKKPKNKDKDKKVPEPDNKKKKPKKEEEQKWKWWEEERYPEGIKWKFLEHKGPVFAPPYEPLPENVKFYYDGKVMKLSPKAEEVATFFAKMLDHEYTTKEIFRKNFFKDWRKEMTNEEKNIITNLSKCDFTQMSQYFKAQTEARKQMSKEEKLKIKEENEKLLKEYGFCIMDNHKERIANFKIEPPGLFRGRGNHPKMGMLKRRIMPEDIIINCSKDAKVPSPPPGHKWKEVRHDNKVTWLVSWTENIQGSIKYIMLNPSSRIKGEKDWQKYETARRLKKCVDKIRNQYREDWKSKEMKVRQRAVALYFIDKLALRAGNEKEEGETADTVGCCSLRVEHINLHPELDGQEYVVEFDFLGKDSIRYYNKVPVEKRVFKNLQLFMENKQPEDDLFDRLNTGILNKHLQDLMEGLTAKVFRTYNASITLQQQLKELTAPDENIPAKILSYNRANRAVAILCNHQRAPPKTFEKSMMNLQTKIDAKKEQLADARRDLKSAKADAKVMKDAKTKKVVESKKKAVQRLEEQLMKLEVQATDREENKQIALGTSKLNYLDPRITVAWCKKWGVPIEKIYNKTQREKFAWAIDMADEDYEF

SMILES	IC50
Brc1cccc(C[n+]2ccc3ccnc4c3c2-c2ccccc2-4)c1.[Br-]	48.4 µM
Cc1ccc(C[n+]2ccc3ccnc4c3c2-c2ccccc2-4)cc1.[Br-]	28.3 µM
Cc1cc2c3c(nc4ccccc42)-c2ccccc2-c3[n+]1C.[I-]	1.71 µM

test system: not listed separately; experiment: Cytotoxicity against human BT549 cells assessed as cell growth inhibition after 48 hrs by neutral red dye based assay; format: functional; settings: BT-549, 48 h; how it was run: as §1

SMILES	IC50
Brc1cccc(C[n+]2ccc3ccnc4c3c2-c2ccccc2-4)c1.[Br-]	1.15 µg/mL
Cc1cc2c3c(nc4ccccc42)-c2ccccc2-c3[n+]1C.[I-]	5.4 µg/mL

test system: not listed separately; experiment: Cytotoxicity against human KB cells assessed as cell growth inhibition after 48 hrs by neutral red dye based assay; format: functional; settings: not given; how it was run: as §1

SMILES	IC50
Brc1cccc(C[n+]2ccc3ccnc4c3c2-c2ccccc2-4)c1.[Br-]	0.18 µg/mL
Cc1ccc(C[n+]2ccc3ccnc4c3c2-c2ccccc2-4)cc1.[Br-]	6.8 µg/mL
Cc1cc2c3c(nc4ccccc42)-c2ccccc2-c3[n+]1C.[I-]	3.5 µg/mL

test system: not listed separately; experiment: Selectivity index, ratio of IC50 for human DNA topoisomerase 1 to IC50 for Candida albicans DNA topoisomerase 1; settings: not given

SMILES	Ratio IC50
Brc1cccc(C[n+]2ccc3ccnc4c3c2-c2ccccc2-4)c1.[Br-]	0.95
Cc1ccc(C[n+]2ccc3ccnc4c3c2-c2ccccc2-4)cc1.[Br-]	1
Cc1cc2c3c(nc4ccccc42)-c2ccccc2-c3[n+]1C.[I-]	0.71

test system: not listed separately; experiment: Cytotoxicity against human SK-MEL cells assessed as cell growth inhibition after 48 hrs by neutral red dye based assay; format: functional; settings: not given; how it was run: as §1

SMILES	IC50
Brc1cccc(C[n+]2ccc3ccnc4c3c2-c2ccccc2-4)c1.[Br-]	0.65 µg/mL
Cc1ccc(C[n+]2ccc3ccnc4c3c2-c2ccccc2-4)cc1.[Br-]	1.9 µg/mL
Cc1cc2c3c(nc4ccccc42)-c2ccccc2-c3[n+]1C.[I-]	> 10 µg/mL
